From PubChem
SF-1 act = SF-1 (human) activation; activation, % at 10 µM; CHO-K1 Gal4-SF-1 LBD luciferase reporter; % increase over DMSO SF-1-specific signal; 65,000 tested, 1.9% active; Q13285;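 active = activation above the mean activation of all tested compounds plus 3 SD, cut at about 50% in these data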
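Test system: CHO-K1 cells co-transfected with Gal4 DBD–human SF-1 LBD, 5xGal4 luciferase reporter. Quantity: 4,000 cells per well. Compound: 10 µM only. Incubation: compound added 1 h post-seeding, 20 h exposure at 37 °C, 5% CO2. Detection: SteadyLite luciferase luminescence. Replication: one test per compound.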
MMP13 inh = MMP13 (human) collagenase inhibition; P45452; MMP-13 fTHP FRET cleavage, Mca fluorescence; inhibition, % at 4 µM; 65,000 tested, 0.07% active;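 active = inhibition above the mean of compound-free control plate wells plus 3 SD, cut at about 14% in these data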;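 also: 0% = DMSO wells and 100% = wells with reference MMP-13 inhibitor after basal subtraction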
MT1-MMP txn act = activates MT1-MMP transcription. 86,000 tested, 0.16% active. HT1080 MT1-MMP promoter luciferase reporter, luminescence, overnight; active compounds read high. activation factor at 10 µM;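 active = activation factor of at least 2 for MT1-MMP transcription at 10 µM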
TNAP act DEA = activators of human TNAP at intermediate phosphate acceptor | purified TNAP, CDP-star luminescence, 100 mM DEA, 30 min; active compounds read high; scale: 0 levamisole-inhibited, 1 vehicle-only enzyme | activation factor at 20 µM | 64,000 tested, under 10 active | AID 813;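 active = activation factor of at least 2 at 20 µM, relative to controls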
RORA act = activators of human nuclear receptor RORA; P35398; CHO-K1 Gal4-RORA LBD luciferase reporter, luminescence; percent increase over mock-subtracted basal signal; activation, % at 10 µM; 65,000 tested, 1.5% active; AID 560;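 active = activation above the mean of all tested compounds plus 3 SD, cut at about 49% in these data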;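 also: 0% = DMSO-treated RORA cells and 100% = added signal equal to DMSO minus mock-transfected cells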
Target sequence (P35398 whole entry, looked up, the tested form may be a part): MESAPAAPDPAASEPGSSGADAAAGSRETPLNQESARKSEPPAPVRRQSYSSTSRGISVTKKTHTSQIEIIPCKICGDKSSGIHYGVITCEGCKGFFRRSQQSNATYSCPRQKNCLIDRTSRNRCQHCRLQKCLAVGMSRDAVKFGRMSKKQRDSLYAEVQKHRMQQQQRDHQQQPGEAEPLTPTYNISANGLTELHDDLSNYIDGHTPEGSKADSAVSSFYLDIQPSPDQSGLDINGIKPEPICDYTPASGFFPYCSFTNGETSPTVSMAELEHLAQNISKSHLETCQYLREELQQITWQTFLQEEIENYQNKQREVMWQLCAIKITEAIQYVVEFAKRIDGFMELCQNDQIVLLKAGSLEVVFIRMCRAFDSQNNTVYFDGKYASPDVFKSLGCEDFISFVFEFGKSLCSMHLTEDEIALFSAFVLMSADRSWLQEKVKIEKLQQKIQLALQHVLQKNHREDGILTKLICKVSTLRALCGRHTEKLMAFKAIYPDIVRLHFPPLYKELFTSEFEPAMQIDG
* marks the source's active call; other numbers are inactive results; x = no result given. In the library only some 2.1% were active in any assay of this set; here they are far more common.

SMILES | SF-1 act | MMP13 inh | MT1-MMP txn act | TNAP act DEA | RORA act
Cc1cc(Cl)cc(Br)c1OCCCN1C(=O)NC(C)(C)C1=O | x | x | 1.1 | x | x
CCOc1ccccc1-n1nnnc1SCC(=O)NC(=O)Nc1ccc2c(c1)OCCO2 | x | x | 1 | x | x
Cc1cccc(-n2nnc(C(=O)Nc3ccc(F)cc3)c2N)c1 | 99.7* | 1.1 | 1.6 | 0.9 | 82.5*
Nc1c(C(=O)NC2CCCC2)sc2nc(-c3cccs3)ccc12 | 59.7* | -20.9 | 1 | 0.9 | 20.1
O=C(c1cc(-c2cccc(O)c2)on1)N1CCOCC1 | 0.3 | -2.3 | 0.6 | 0.9 | -18.6
Nc1nc(CSc2ccccn2)nc(Nc2ccccc2)n1 | 58.4* | -0.3 | 1.1 | 0.9 | 24.1
CCCCNC(=O)c1cc(-c2ccc(F)cc2)on1 | 46.9 | 0.4 | 1.4 | 0.9 | 72.5*
CCCCSc1nsc(NC(C)=O)n1 | 48.9 | -5.5 | 1.1 | 0.9 | 55.6*
COC(=O)[C@@]1(Cc2ccc(F)cc2)[C@H]2c3cc(C(=O)N4CCCC4)n(CCc4ccccn4)c3C[C@H]2CN1C(=O)c1ccccc1 | x | x | 1.1 | x | x
COc1ccc(-c2cn3c(C)c(C(=O)NC(C)C)sc3n2)cc1 | 25.3 | 1.9 | 1.1 | 1 | 24.6
O=C(Nc1ccc(F)c(Cl)c1)c1ccc2c(=O)n3c(nc2c1)CCCCC3 | 73.8* | 2.9 | 1.5 | 1 | 29.7
COc1ccc2[nH]c(=O)c(CN(Cc3ccccc3)Cc3nnnn3CC3CCCO3)cc2c1 (configuration not stated) | 57.3* | -31.0 | 1 | 0.9 | 82.9*
O=C(NCCN1C(=O)C2C3C=CC(C3)C2C1=O)Nc1ccccc1 (configuration not stated) | -3.2 | 0.5 | 1.1 | 1 | 16.3
O=C(CN1CCN(c2ccccc2)CC1)Nc1ccc(OCc2ccccc2)cc1 | x | x | 1.2 | x | x
COC(=O)[C@@H]1C[C@@]2(O)[C@H](O)[C@H](O)[C@H](O)C[C@H]2N1Cc1ccc(N2CCOCC2)cc1 | x | x | 1.1 | x | x
CCCCCn1c2nc3ccccc3nc2c2c(=O)n(CC3CCCO3)c(C)nc21 (configuration not stated) | -23.4 | -0.2 | 1 | 0.9 | 4.0
Cc1nc2sc(C(c3ccc(Cl)cc3)N3CCN(c4ccccc4F)CC3)c(O)n2n1 (configuration not stated) | 0.6 | 2.6 | 1.1 | 1 | -1.9
Cc1cccn2cc(-c3ccccc3)nc12 | 1.3 | -28.4 | 0.8 | 0.9 | 75.8*
O=C(NCCC1=CCCCC1)c1ccc2c(=O)n3c(nc2c1)CCCCC3 | 6.4 | 4.4 | 1.7 | 0.9 | 47.7
COc1cccc(C(=O)Nc2ccccc2)c1 | x | x | 1.4 | x | x
Nc1ccccc1-c1nnn(CC(=O)N2CCCc3ccccc32)n1 | x | x | 1.3 | x | x
Cc1ccc(-c2nc(-c3cccnc3)no2)cc1 | 55.5* | 1.6 | 0.5 | 0.9 | 11.2
COC(=O)[C@@]1(Cc2ccc(OC)cc2)[C@H]2c3cc(C(=O)N(C)C)n(Cc4ccccc4)c3C[C@H]2CN1C(=O)c1ccccc1 | x | x | 1.2 | x | x
CCCCCCSc1nsc(NC(C)=O)n1 | 21.3 | 5.1 | 1.3 | 0.9 | 74.9*
Cc1ccc2c(CSc3nc4ccccc4c(=O)n3CCCO)cc(=O)oc2c1 | -7.8 | 7.7 | 1.3 | 1 | -34.0
SMILES | SF-1 act | MMP13 inh | MT1-MMP txn act | TNAP act DEA | RORA act
CC(C)(C)S(=O)(=O)c1ccc(S(=O)(=O)C(C)(C)C)s1 | x | x | 1.3 | x | x
c1ccc2sc(-c3ccc4c(c3)OCO4)nc2c1 | -37.4 | -93.0 | 0.8 | 0.9 | -24.7
COc1nc(C)ccc1-c1noc(-c2ccncc2)n1 | 64.2* | 4.1 | 1.5 | 0.9 | 31.1
O=C(c1ccco1)N1CCN(c2ncnc3c(-c4ccccc4)nsc23)CC1 | 5.0 | -5.1 | 1.2 | 1.1 | 62.5*
O=C1N/C(=C\c2ccccc2)c2ccccc21 | 63.2* | -5.9 | 1.3 | 0.9 | 51.2*
CC1CCN(Cc2nc(-c3ccccc3)no2)CC1 | 51.2* | -3.5 | 1.5 | 0.9 | 19.1
O=C(NC1CCCCCC1)c1cccs1 | -1.8 | 3.7 | 1.3 | 0.9 | 24.2
Cc1ccc(-c2nn(C)c(=O)c3ccccc23)cc1CNC(=O)Cn1nc(-c2ccccc2)c2ccccc2c1=O | x | x | 1.3 | x | x
Cc1ccc(OCc2ccc(C(=O)N3CCOCC3)cc2)cc1C | 45.7 | 4.5 | 1.4 | 0.9 | 52.2*
CCCCCCN(C(=O)CCCCCN1C(=O)NC(C2CCCCC2)C(C(=O)OCc2ccccc2)=C1C)C(C(=O)NCCCC)c1ccc(OCC(=O)OC)c(C(=O)OC)c1 (configuration not stated) | x | x | 1.1 | x | x
COC(=O)c1ccc(C(NC(=O)OCc2ccccc2)/C(=C/[C@@H](C)C(=O)N(C)Cc2ccccc2)C(F)(F)F)cc1 (some centres not stated) | x | x | 1.2 | x | x
C=CCNC(=S)NNC(=O)C(CCCC)CC(C)(C)O (configuration not stated) | x | x | 1.1 | x | x
Cc1c(C(=O)Nc2ccccc2)sc2nc(-c3ccccc3)cn12 | 54.3* | 1.3 | x | 1 | 58.2*
O=C(Nc1cccc(Cl)c1)c1ccc2c(=O)n3c(nc2c1)CCCCC3 | 59.0* | -3.3 | 0.7 | 1 | 23.9
Cc1cc(C(=O)CSc2nnnn2C)c(C)n1-c1cccc(F)c1 | 53.4* | 1.4 | 1.4 | 0.9 | 16.2
CC1=CCC(COC(=O)Nc2ccccc2)CC1 (configuration not stated) | 15.6 | 5.4 | 1.7 | 0.9 | 89.9*
CCC#CCOCC(=O)Nc1ccccc1 | x | x | 1.3 | x | x
CCCn1c(C)cc(C(=O)COc2ncnc3sccc23)c1C | 52.6* | -8.4 | 1 | 0.8 | 6.9
N#Cc1nc(COc2ccccc2F)oc1N1CCCCCC1 | 14.2 | 3.4 | 2.2* | 0.9 | 34.3
O=C(CSc1nnnn1-c1ccccc1)NC(=O)Nc1ccc2c(c1)OCCO2 | 71.8* | 3.7 | 1.6 | 0.8 | 52.5*
c1ccc2nc3c(nc2c1)sc1nc2ccccc2n13 | 6.2 | 3.1 | 1 | 0.9 | -12.8
COc1cc(NC(=O)c2cc3sccc3n2C)cc(OC)c1 | 106.5* | -2.1 | 2.1* | 0.9 | 61.0*
CN(C)c1ccc(CNC(=O)[C@@]2(C)C=C[C@@H](Cc3ccccc3)N2C)cc1 | x | x | 1 | x | x
CC(C)NC(=O)[C@@H]1C[C@H]1[C@@H](NC(=O)OCc1ccccc1)c1ccccc1 | x | x | 1.1 | x | x
Cc1ccc(C(=O)N2CCOCC2)cc1Cl | 4.1 | 1.9 | 1.3 | 0.9 | 17.2
SMILES | SF-1 act | MMP13 inh | MT1-MMP txn act | TNAP act DEA | RORA act
CCOCCCNc1ccc(-c2ccccc2)nn1 | 58.2* | -2.0 | 1.5 | 0.9 | 47.2
Nc1ccc(C(=O)OCc2nc3c(ccc4ccccc43)[nH]2)cc1 | x | x | 2.5* | x | x
Cc1cc2c(C)nc(-c3ccccc3)nc2o1 | 58.0* | 1.7 | 2* | 1 | 60.3*
CCOC(=O)c1cnn2c(C)cc(-c3ccccc3)nc12 | 65.1* | -84.5 | 1.6 | 0.9 | 42.9
Cc1ccccc1Nc1nc(N)nc(COC(=O)c2cccn2C)n1 | 65.5* | -3.3 | 1.4 | 1 | 60.3*
COc1cc(OC)cc(C(=O)Nc2ccc(-n3cnnn3)c(C)c2)c1 | 54.1* | 0.2 | 1.6 | 1 | 50.1*
COCCCNC(=O)c1cc2c(=O)n(C)c3ccccc3c2n1C | 38.5 | -17.7 | 1 | 0.9 | 60.3*
CCN(CC)c1ccc(C=Nc2ccc(C#N)cc2)c(O)c1 | -4.8 | -3.0 | 1.2 | 1 | 0.3
CC(C)OC(=O)CSc1nnnn1-c1ccc2c(c1)OCCO2 | 69.0* | 0.1 | 1.5 | 0.8 | 54.1*
